Laboratory results: ChEMBL document CHEMBL4513216, “Probing the Open Global Health Chemical Diversity Library for Multistage-Active Starting Points for Next-Generation Antimalarials” (ACS Infect Dis, 2020)

Test: Toxicity liver stage against HepG2, at 10uM
Type: cell-based
Parameters: test concentration 10 uM, cell line HepG2-A16-CD81EGFP
Details: human, HepG2-A16-CD81EGFP cells; read-out: INHIBITION
In short: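 Uninfected HepG2-A16-CD81EGFP cells, 3 × 10^3 per well, 1536-well, plated on prespotted compound at 10 μM final, parasite-free screening media added to match infected plates; puromycin 10 μM positive, DMSO 0.5% negative; run in parallel with 48 h PbLuc assay at 37 °C, 5% CO2; viability by CellTiter-Glo luminescence, normalized to controls.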

Row | SMILES | cytotoxicity at 10 µM [%]
1 | CC1CCN(Cc2cc(=O)[nH]c(=O)[nH]2)CC1 | 9.95
2 | COCC(=O)N[C@H](C)c1onc(-c2ccc(OC)cc2)c1C(=O)O | 4.82
3 | CCc1cc(=O)[nH]c2nnc(SCC(=O)NC(C)C)n12 | -6.93
4 | CC(=O)c1nn(-c2ccccc2Cl)c(C)c1C(C)=O | 6.33
5 | O=C(Cn1nc2c(cc1=O)CCCC2)NC(Cc1ccccc1)C(=O)O (stereo unspecified) | 2.24
6 | CN(C)c1nccc(C2CCCCN2Cc2cnn3cccnc23)n1 (stereo unspecified) | 10.5
7 | COc1cccc(CN2CCCC2c2cncc(Nc3nncs3)n2)c1 (stereo unspecified) | 4.73
8 | CCN1CCCC1CNCc1cc2cc(C)c(C)cc2[nH]c1=O (stereo unspecified) | -6.69
9 | O=C(NCCc1ccc(F)cc1)C1CN(C(=O)Cn2cncn2)C1 | 3.54
10 | Cc1cc(CN(C)Cc2ncc(C(C)(C)C)o2)no1 | 2.58
11 | Cc1oc(C)c(C(=O)NS(=O)(=O)c2ccc3c(c2)OCCCO3)c1C | 6.08
12 | Cc1ccc(CNC(=O)NCC(=O)NC(C)(C)C)c(N2CCCC2)c1 | 5.68
13 | COC(=O)c1ccc(CNC(C)(C)c2ccccc2OC)o1 | -0.651
14 | CC(C)Oc1ccc(C(O)CNCc2ccccc2C(F)(F)F)cc1 (stereo unspecified) | -1.71
15 | CCOc1ccc(CN2C(=O)CC(C)(C)C2=O)nc1 | -11.9
16 | Cc1cnn(C2CN(CC(O)c3ccc(F)cc3)C2)c1 (stereo unspecified) | 11.9
17 | CC(C)Cc1noc(CN2CCN(C(=O)c3cccc(F)c3)CC2)n1 | -5.7
18 | COc1ccc(CNCCc2cc(F)cc3c2OCOC3)cc1O | -9.26
19 | CCn1nnc2c1C(COC)CN(Cc1ccco1)C2 (stereo unspecified) | 0.73
20 | Cc1cnc(C)c(N2CCC3(CCCN(C4CCOCC4)C3=O)C2)n1 (stereo unspecified) | -124
21 | CCCn1cc(C(=O)N2CCCC(c3nccn3CCOC)C2)c(C)n1 (stereo unspecified) | 0.00455
22 | Cc1ncsc1CCC(=O)NCc1cc2n(n1)CCNC2 | -3.78
23 | COc1ccc(-c2ncc(-c3nccn3CCN(C)C)cn2)cc1 | 1.44

Row | SMILES | cytotoxicity at 10 µM [%]
24 | O=C(c1cnc(O)cn1)N1CCC(CN2CCOCC2)CC1 | 9.49
25 | COc1cccc(-c2cccc(-c3ccn(CC4COCCO4)n3)c2)n1 (stereo unspecified) | -3.81
26 | CCc1noc(-c2cccc(C(=O)O)c2)n1 | -8.24
27 | COc1c(C)cnc(CN2CCC(N(C)C(=O)C(C)OC)CC2)c1C (stereo unspecified) | -11.3
28 | Cc1[nH]ncc1CCCNC(=O)N1CCCC(c2nncn2C)C1 (stereo unspecified) | -7.58
29 | CC(NC(=O)CSCC#N)c1cccc(Cl)c1 (stereo unspecified) | -3.06
30 | CCN1CCN(C(=O)NCc2cc[nH]n2)CC1 | -12.7
31 | Cc1nc(C)c(C(=O)NCCNC(=O)Cc2ccc(F)cc2)s1 | -5.68
32 | CCn1nc2c(cc1=O)CN(CC(=O)Nc1nnc(C)s1)CC2 | -18.2
33 | COc1ccc(C(C)NC(=O)Cn2ccc(=O)n(C)c2=O)cc1F (stereo unspecified) | -3.17
34 | c1cnnc(N2CCCC2CNCc2noc(C3CC3)n2)c1 (stereo unspecified) | -7.45
35 | Cc1nn(C)c(N2CCOCC2)c1CNCc1ccoc1C | -8.76
36 | CCn1cc(NC(=O)NCC(O)c2ccccc2)cn1 (stereo unspecified) | -1.14
37 | CCOC(=O)CSc1nnc([C@@H](N)C(C)CC)o1 (stereo partly specified) | 2
38 | CN(C(=O)c1ncn2c1CN(C)S(=O)(=O)c1ccccc1-2)C1CC1 | -131
39 | CNC(=O)[C@H]1C[C@@H]2CCN(Cc3ccncc3)C[C@H]2O1 | 10.3
40 | O=C(NCc1ccco1)[C@H]1CC[C@@H]2[C@@H](CCN2Cc2nccs2)O1 | 2.67
41 | CCN(CC)CC1CN(Cc2ccc(C)s2)Cc2nccn2C1 (stereo unspecified) | 2.32
42 | O=C(NCc1cnc2n1CCN(CC1CC1)C2)C1CC1 | 5.06
43 | Cc1cnc(N2CCOC3(CCCN(CC(=O)N(C)C)C3)C2)nc1 (stereo unspecified) | 8.67
44 | Cc1cc(CN2C[C@@H]3CN(C(=O)c4ccsc4)CCO[C@@H]3C2)no1 | -131
45 | c1cnc(NC[C@@H]2CCC[C@@H]3CN(Cc4csnn4)C[C@@H]32)nc1 | -126
46 | c1ccc(-c2cnc3n2CCNC32CCNCC2)cc1 | -2.2
